Experimental data from ChEMBL document CHEMBL3414544, “PAINS in the assay: chemical mechanisms of assay interference and promiscuous enzymatic inhibition observed during a sulfhydryl-scavenging HTS” (J Med Chem, 2015).
Active and inactive are the calls of the source.

How the values were obtained:
[1] = biological target: T1, Histone acetyltransferase RTT109 (Saccharomyces cerevisiae (strain ATCC 204508 / S288c) (Baker's yeast), UniProt Q07794); assay: Inhibition of Vps75-stimulated recombinant Saccharomyces cerevisiae histone acetyltransferase Rtt109 using Asf1-dH3-H4 as substrate assessed as coenzyme A production after 45 mins by CPM based HTS assay; conditions: read-out: IC50
T1 sequence (Q07794 whole entry): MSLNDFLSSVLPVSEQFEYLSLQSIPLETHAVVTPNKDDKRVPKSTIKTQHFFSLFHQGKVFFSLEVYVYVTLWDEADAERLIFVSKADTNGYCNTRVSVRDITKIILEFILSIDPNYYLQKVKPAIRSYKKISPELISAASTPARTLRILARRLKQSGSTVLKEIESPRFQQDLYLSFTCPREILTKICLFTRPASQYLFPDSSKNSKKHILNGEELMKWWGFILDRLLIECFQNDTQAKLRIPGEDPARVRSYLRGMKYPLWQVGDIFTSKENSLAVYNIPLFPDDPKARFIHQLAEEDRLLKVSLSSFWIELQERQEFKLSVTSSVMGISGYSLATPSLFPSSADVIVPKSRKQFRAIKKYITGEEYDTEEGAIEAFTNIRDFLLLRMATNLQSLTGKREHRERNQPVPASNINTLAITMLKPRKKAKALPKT
Outline: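 Recombinant Rtt109–Vps75 at 50 nM, with Asf1–dH3–H4 as substrate and acetyl-CoA as acetyl donor. Buffer contained freshly prepared 0.01% Triton X-100. The CoA product was detected by fluorescence of its CPM adduct. Plates had Z′ ≥0.5. IC50 came from a four-parameter variable-slope fit.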

[2] = biological target: T2, Histone acetyltransferase RTT109 (Saccharomyces cerevisiae (strain ATCC 204508 / S288c) (Baker's yeast)) (UniProt Q07794); assay: Inhibition of Vps75-stimulated recombinant Saccharomyces cerevisiae histone acetyltransferase Rtt109 assessed as H3K56 acetylated product at […] after 45 mins by Slot bolt inhibiton assay
T2 sequence (whole entry): T1 sequence (Q07794 whole entry)

[3] = biological target: T2, Histone acetyltransferase RTT109 (Saccharomyces cerevisiae (strain ATCC 204508 / S288c) (Baker's yeast)); assay: Inhibition of Vps75-stimulated recombinant Saccharomyces cerevisiae histone acetyltransferase Rtt109 assessed as H3K27 acetylated product at […] after 45 mins by Slot bolt inhibiton assay
[4] = Fluorescence quenching assessed as fluorescence signal reduction at 10 uM after 10 mins; type: physicochemical
Outline: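 CPM (20 μM final) and CoA (5 μM final) reacted to completion in assay buffer (stable plateau, usually ~5 min); adduct solution added to wells preplated with compound; shaken 5 min, equilibrated 5 min at room temperature; fluorescence intensity read as percent signal reduction versus DMSO controls. Flagged as quencher at >20% signal reduction at 10 μM final compound.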

[5] = Fluorescence quenching in HTS buffer assessed as fluorescence signal reduction at 10 uM after 10 mins; type: physicochemical
[6] = Fluorescence quenching in HTS buffer with […] CoA assessed as fluorescence signal reduction at 10 uM after 10 mins; type: physicochemical
[7] = Fluorescence quenching in HTS buffer with 20 uM 7-diethylamino-3-(4'-maleimidyl-phenyl)-4-methylcoumarin assessed as fluorescence signal reduction at 10 uM after 10 mins; type: physicochemical

SMILES	IC50 [1] [µM]	Activity [2]	Activity [3]	Activity [4]	Activity [5]	Activity [6]	Activity [7]
COc1ccc(Nc2nc(-c3ccc(OC)cc3)[n+](CS(=O)(=O)c3ccc(C)cc3)s2)cc1.O=S(=O)([O-])O	2.7	Active	Active	Not Active	Not Active	Not Active	Not Active
COc1ccc(-c2nnc(Sc3ccc([N+](=O)[O-])c4nonc34)o2)cc1	0.96	Active	Active	Not Active	Not Active	Not Active	Not Active
Cc1ccc(N2C(=O)CC(Sc3nnc(-c4ccccc4O)o3)C2=O)cc1 (stereo not given)	50	Active	Active	Not Active	Not Active	Not Active	Not Active
Nc1ncnc2[nH]c(Sc3c([N+](=O)[O-])cc(Br)c4nsnc34)nc12	3.2	Active	Active	Not Active	Not Active	Not Active	Not Active
O=[N+]([O-])c1ccc(Sc2nnnn2-c2ccccc2)c2nonc12	0.45	Active	Active	Not Active	Not Active	Not Active	Not Active
COc1ccc(N2C(=O)CC(Sc3n[nH]c(-c4ccccc4)n3)C2=O)cc1 (stereo not given)	21	Active	Active	Not Active	Not Active	Not Active	Not Active
Cc1ccc(Sc2cc(NS(=O)(=O)c3ccc(Cl)cc3)c3ccccc3c2O)cc1	2.9	Active	inactive	Not Active	Not Active	Not Active	Not Active
O=[N+]([O-])c1c(SCc2ccccc2)cc(Cl)c2nonc12	1.7	Active	Active	Not Active	Not Active	Not Active	Not Active
CC(C)c1ccc(S(=O)(=O)Nc2ccc(O)c(Sc3nc[nH]n3)c2)cc1	200	inactive	inactive	Not Active	Not Active	Not Active	Not Active
O=S(=O)(Nc1cc(Sc2nc[nH]n2)c(O)c2ccccc12)c1ccc(Cl)cc1	1.4	inactive	Active	Not Active	Not Active	Not Active	Not Active
Cn1c(CN2CCOCC2)nnc1Sc1ccc([N+](=O)[O-])c2nonc12	1.8	Active	Active	Not Active	Not Active	Not Active	Not Active
O=[N+]([O-])c1c(Sc2ncnc3[nH]cnc23)cc(Cl)c2nsnc12	2.2	Active	Active	Not Active	Not Active	Not Active	Not Active
O=C1C=CC(=O)N1c1cccc(F)c1	6.1	Active	Active	Not Active	Not Active	Not Active	Not Active
Cc1ccc(S(=O)(=O)Nc2cc(Sc3nnnn3-c3ccccc3)c(O)c3ccccc23)cc1	8.6	Active	Active	Not Active	Not Active	Not Active	Not Active
O=C1C=CC(=O)N1c1cc(Cl)cc(Cl)c1	3.1	Active	Active	Not Active	Not Active	Not Active	Not Active
O=C1C=CC(=O)N1c1ccc(Br)cc1	3	Active	Active	Not Active	Not Active	Not Active	Not Active
O=[N+]([O-])c1ccccc1-c1nnc(SC2=CS(=O)(=O)c3ccccc32)o1	5.7	Active	Active	Not Active	Not Active	Not Active	Not Active
O=C1C=CC(=O)N1c1ccccc1	7.6	Active	Active	Not Active	Not Active	Not Active	Not Active
[O-][Cl+3]([O-])([O-])[O-].c1ccc(-c2nc(N(c3ccccc3)c3ccccc3)s[n+]2-c2ccccc2)cc1	3.5	Active	Active	Not Active	Not Active	Not Active	Not Active
O=C1CC(Sc2nc[nH]n2)C(=O)N1c1ccccc1 (stereo not given)	15	Active	Active	Not Active	Not Active	Not Active	Not Active
O=S(=O)(C[n+]1sc(N(c2ccccc2)c2ccccc2)nc1-c1ccccc1)c1ccccc1.[Br-]	50	inactive	inactive	Not Active	Not Active	Not Active	Not Active
O=S(=O)(Nc1cc(Sc2nc[nH]n2)c(O)c2ccccc12)c1ccccc1	1.4	Active	Active	Not Active	Not Active	Not Active	Not Active
O=S(=O)(C[n+]1sc(Nc2ccccc2)nc1-c1ccccc1)c1ccc2ccccc2c1.[Br-]	28	inactive	inactive	Not Active	Not Active	Not Active	Not Active
O=S(=O)(Nc1cc(Sc2cccc3cccnc23)c(O)c2ccccc12)c1ccccc1	2.4	Active	Active	Not Active	Not Active	Not Active	Not Active
CN(CCO)c1cc(Sc2nnc(-c3ccccc3)o2)c2nonc2c1[N+](=O)[O-]	5.3	Active	Active	Not Active	Not Active	Not Active	Not Active
